Experimental data published in ChEMBL document CHEMBL4513216, “Probing the Open Global Health Chemical Diversity Library for Multistage-Active Starting Points for Next-Generation Antimalarials” (ACS Infect Dis, 2020).

Experiment: Toxicity liver stage against HepG2, at 10uM
Assay type: cell-based
Design: test concentration 10 uM, cell line HepG2-A16-CD81EGFP
Settings: human, HepG2-A16-CD81EGFP cells; read-out: INHIBITION
How it was run: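 Uninfected HepG2-A16-CD81EGFP cells, 3 × 10^3 per well, 1536-well, plated on prespotted compound at 10 μM final, parasite-free screening media added to match infected plates; puromycin 10 μM positive, DMSO 0.5% negative; run in parallel with 48 h PbLuc assay at 37 °C, 5% CO2; viability by CellTiter-Glo luminescence, normalized to controls.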

CCN1CCCC1CNC(=O)Cc1c(-c2ccc(Cl)cc2)n[nH]c1C (stereo not given)
cytotoxicity at 10 µM: -5.4%

Cc1cc(CN2CCC(CNS(=O)(=O)c3ccccc3F)CC2)c(C)o1
cytotoxicity at 10 µM: 5.48%

O=C(c1ccsc1)N1CCC(c2nnc(C3CC3)o2)CC1
cytotoxicity at 10 µM: 12.3%

COC1(CNC(=O)c2ccoc2)CCSC1 (stereo not given)
cytotoxicity at 10 µM: -10.8%

O=C(NCCn1ccc(-c2ccccn2)n1)C1CCC1
cytotoxicity at 10 µM: 4.23%

COC1CCN(c2ccc(NC(=O)Cn3cccc3)cc2)CC1
cytotoxicity at 10 µM: 2.99%

Cc1cc(C(=O)N2CCCC3(COCCN(c4ccccc4)C3)C2)[nH]n1 (stereo not given)
cytotoxicity at 10 µM: -1.56%

C[C@H]1C[C@H]2CN(C(=O)c3cccc4c3OCCO4)CC[C@H]2O1
cytotoxicity at 10 µM: -0.91%

O=C1CC(c2ccccc2Br)c2sc(N3CCOCC3)nc2N1 (stereo not given)
cytotoxicity at 10 µM: 9.4%

COc1cccc(-c2ccnc3nc(N4CCCCC4)[nH]c(=O)c23)c1
cytotoxicity at 10 µM: 7.97%

COc1ccc(-c2noc(C(=O)NCCN3CCCCC3)n2)cc1OC
cytotoxicity at 10 µM: -6.24%

CC(C)N(C)Cc1nnc2n1CCCN(C(=O)c1ccco1)C2
cytotoxicity at 10 µM: -1.17%

CC(Nc1ncnc2c1NC(=O)CN2)c1ccccn1 (stereo not given)
cytotoxicity at 10 µM: 7.66%

O=C(Cc1ccc(Cl)cc1)N[C@@H]1CCC[C@@H](O)[C@@H]1O
cytotoxicity at 10 µM: 2.3%

CN(CCc1ccccc1)Cc1c(C2CC2)[nH]c2ncccc12
cytotoxicity at 10 µM: 0.145%

Cc1ccnc(C2CN(Cc3ccc(-c4ccccc4C(=O)O)o3)C2)n1
cytotoxicity at 10 µM: 2.51%

CC(=O)NC[C@]1(O)CCN(C(=O)c2ccc3c(c2)CCC3)C[C@H]1O
cytotoxicity at 10 µM: 1.75%

CC(C)CCN1CCCC12Cc1ccccc1CNC2=O (stereo not given)
cytotoxicity at 10 µM: 7.61%

CCc1nnsc1C(=O)NCCc1nnc2n1CCC2
cytotoxicity at 10 µM: 3.16%

Cc1cc(CN2CCN(Cc3ccc(C#N)cc3OC(F)F)CC2)no1
cytotoxicity at 10 µM: 1.81%

Cc1ccc(O)c(C(=O)NCCCS(=O)(=O)Cc2ccccc2)c1
cytotoxicity at 10 µM: 33.6%

CCN(Cc1ccoc1)C(=O)c1ccncc1O
cytotoxicity at 10 µM: 6.85%

Cc1cccc(C(=O)N(CCCO)S(=O)(=O)c2cccs2)c1
cytotoxicity at 10 µM: 8.01%

CC(=O)C(Cc1ccccc1)NC(=O)CSc1nccn1C1CC1 (stereo not given)
cytotoxicity at 10 µM: 5.22%

CC(C)Oc1ccc(CNC(=O)C2CCC(=O)N2)cn1 (stereo not given)
cytotoxicity at 10 µM: 10.5%

Cc1cc(CN(C)C(=O)NCc2ccco2)no1
cytotoxicity at 10 µM: 1.58%

Cc1ccc(CNc2ccc(N3CCC(CO)CC3)cn2)o1
cytotoxicity at 10 µM: 19.1%

O=C(NC1CCN(C2CC2)C1)c1cn(-c2ccc(F)cc2)nn1 (stereo not given)
cytotoxicity at 10 µM: -2.25%

CCc1[nH]c(C2(N)CCCC2)nc(=O)c1C
cytotoxicity at 10 µM: -1.29%

O=C(CNC(=O)c1ccc(Cl)cc1)Nc1nccs1
cytotoxicity at 10 µM: -7.55%

CCCC(=O)NCc1ccc(N2CCCCC2)cc1
cytotoxicity at 10 µM: 3.54%

CS(=O)(=O)N1CCC(C(=O)N2CCN(Cc3cccc(Cl)c3)CC2)CC1
cytotoxicity at 10 µM: 8.99%

Cc1cc(C)n(CC(=O)N(CC2CN(C)CCO2)c2nccs2)n1 (stereo not given)
cytotoxicity at 10 µM: -5.85%

Cn1nc(CC(C)(C)C)cc1NC(=O)c1ccc2[nH]nnc2c1
cytotoxicity at 10 µM: 1.25%

COc1c(CNCc2cccc(CN3CCOCC3)c2)c(C)nn1C
cytotoxicity at 10 µM: 11.1%

CC(C)c1nnc(CNCC2CCCN2c2cccnn2)o1 (stereo not given)
cytotoxicity at 10 µM: 1.05%

CCC1CCCCN1Cc1ncc(-c2ccc(OC)cc2)o1 (stereo not given)
cytotoxicity at 10 µM: 8.57%

CCc1nc(CN(C)Cc2ncc(-c3cccs3)o2)cs1
cytotoxicity at 10 µM: 9.15%

CC1(C)CN(CC(F)(F)F)CCN1CC(=O)NC1CC1
cytotoxicity at 10 µM: 12.5%

CN(CCN1CCCC1=O)CC(c1cccs1)N1CCOCC1 (stereo not given)
cytotoxicity at 10 µM: 1.52%

O=C(NC1CCN(C(=O)C2CCCCC2)C1)c1ccncc1Cl (stereo not given)
cytotoxicity at 10 µM: 10.4%

Cc1[nH]ccc1C(=O)N1CCCN1C(=O)OC(C)(C)C
cytotoxicity at 10 µM: -6.49%

Cc1noc(C(C)SCc2ccccn2)n1 (stereo not given)
cytotoxicity at 10 µM: -6.67%

OC1(CN2CCC(Cc3ccccc3)CC2)CCC1
cytotoxicity at 10 µM: -8.26%

c1cnn(C2CN(Cc3noc(C4CC4)n3)C2)c1
cytotoxicity at 10 µM: 0.138%

c1cnc(N2CCN(Cn3nccc3-c3cccnc3)CC2)nc1
cytotoxicity at 10 µM: 8.99%

Cc1csc(C2(NCc3ccc(OCC(F)F)cc3)CCCC2)n1
cytotoxicity at 10 µM: 2.15%

Cc1nn(C)c(Cl)c1S(=O)(=O)N(C)c1ccc(Cl)cn1
cytotoxicity at 10 µM: 7.92%

Cn1ccnc1-c1cccc(NC(=O)NCCN2CCOCC2)c1
cytotoxicity at 10 µM: -7.85%

CCc1nc(C2CCCN2CC(=O)Nc2c(C)nn(C)c2C)no1 (stereo not given)
cytotoxicity at 10 µM: -31.4%

Cc1csc(N2CCN(CCc3ccccn3)CC2C)n1 (stereo not given)
cytotoxicity at 10 µM: -8.81%

CN(C)C(=O)N1C[C@@H]2COC[C@]2(CNS(C)(=O)=O)C1
cytotoxicity at 10 µM: -1.47%

Cc1ccc2c(c1)[C@@H](CC(=O)N1CCOCC1)CCO2
cytotoxicity at 10 µM: 8.24%

Nc1ncc(-c2cccc(NC(=O)[C@@H]3CCCCN3)c2)cn1
cytotoxicity at 10 µM: 1.86%

Cc1nc[nH]c1CN1CCN(C(=O)C2CC2)[C@H]2CS(=O)(=O)C[C@H]21
cytotoxicity at 10 µM: 0.855%

Cn1c(CN2CC[C@](C)(O)C(C)(C)C2)cc2ccccc21
cytotoxicity at 10 µM: -3.6%

CCn1ccnc1CN(C)Cc1nc(Cc2ccccc2Cl)no1
cytotoxicity at 10 µM: -1.99%

Cn1ncnc1-c1ccnc(NCc2ccncc2)n1
cytotoxicity at 10 µM: -3.89%

COc1ccc(C(=O)C2CCCN(Cc3cnn(C)c3C)C2)c(OC)c1 (stereo not given)
cytotoxicity at 10 µM: -8.85%

O=C(c1ccc(C2CCCO2)s1)N1CCCOCC1 (stereo not given)
cytotoxicity at 10 µM: -0.256%

O=C1CCCN1c1cccc(N2CCC(NCCc3cscn3)CC2)c1
cytotoxicity at 10 µM: -26%

Cc1ccc(C(=O)N2C[C@H](NS(C)(=O)=O)[C@@H](C(C)C)C2)cc1F
cytotoxicity at 10 µM: -2.36%

CC(C)N1CC2(CCCN(c3ncc(Cl)cc3F)C2)CCC1=O (stereo not given)
cytotoxicity at 10 µM: 12.2%

O=S(=O)(NCCn1cc(C2CCOC2)nn1)c1ccc(Cl)cc1 (stereo not given)
cytotoxicity at 10 µM: -4.89%

O=C(COCc1ccccc1)N1CCCn2cncc2C1
cytotoxicity at 10 µM: 0.375%

CS(=O)(=O)CCc1ncnn1-c1ccc(F)c(Cl)c1
cytotoxicity at 10 µM: -4.56%

CC(C)C1CN(C(=O)c2cc(C3CC3)n[nH]2)CCC(=O)N1CC1CC1 (stereo not given)
cytotoxicity at 10 µM: -9.55%

N#Cc1cccc(N2CCC3(CC2)Nc2ccccc2NC3=O)n1
cytotoxicity at 10 µM: 5.57%

O=C(NCCc1[nH]nc2c1CCCC2)C1CCCN(Cc2ccco2)C1 (stereo not given)
cytotoxicity at 10 µM: 2.72%

CCN1CCC(CNc2nccc(C)n2)(N(C)C)CC1
cytotoxicity at 10 µM: -0.51%

Cc1nc(CN(C)Cc2nc(-c3ccccc3)no2)co1
cytotoxicity at 10 µM: -1.86%

CN(C)C(C(=O)N1CCC(c2ncc[nH]2)CC1)c1ccc2c(c1)OCO2 (stereo not given)
cytotoxicity at 10 µM: 2.8%

CCc1[nH]c2c(CNc3cncc(C(=O)N(C)C)n3)cc(C)cc2c1C
cytotoxicity at 10 µM: -10.2%

CN(Cc1cc2n(n1)CCNC2)Cc1cc(-c2ccccn2)no1
cytotoxicity at 10 µM: 1.91%

COc1cc(N(C)CCCn2nc(C)cc2C)ncn1
cytotoxicity at 10 µM: 1.6%

O=C(c1cc(Cn2cnc3ccccc32)on1)N1CCOCC1
cytotoxicity at 10 µM: -2.46%

c1cnc(N2CCN(CCn3ccnc3-c3c[nH]cn3)CC2)nc1
cytotoxicity at 10 µM: 2.14%

Cc1ccc(-c2noc(CCC3CCN(C)CC3)n2)nn1
cytotoxicity at 10 µM: -5.79%

COc1cccc2c1OCC(CNC(=O)CNC(N)=O)C2 (stereo not given)
cytotoxicity at 10 µM: -2.93%

O=C(c1ccccn1)N1CCCC(c2nccn2CC2CCC2)C1 (stereo not given)
cytotoxicity at 10 µM: -22.4%

O=C(c1cccc(S(=O)(=O)NCCCc2ccco2)c1)N1CCOCC1
cytotoxicity at 10 µM: -23.6%

CN(C)C(=O)c1ccc2c(c1)N(C)C(CC(=O)NCCC(C)(C)C)CO2 (stereo not given)
cytotoxicity at 10 µM: -0.8%

Cc1n[nH]c(C)c1NC(=O)CN1CCCC1c1noc(C(C)C)n1 (stereo not given)
cytotoxicity at 10 µM: 6.45%

Cc1cccc(-c2noc(CN3CC(n4cccn4)C3)n2)c1
cytotoxicity at 10 µM: -0.0158%

COc1cc(CCC(=O)NC(C)C(=O)O)ccc1OCC(F)(F)F (stereo not given)
cytotoxicity at 10 µM: -2.15%

CC(NC(=O)NCc1c(F)cccc1Cl)(C(=O)O)c1ccco1 (stereo not given)
cytotoxicity at 10 µM: -3.23%

Cc1nc(C)n(C2CCCN(C(=O)c3ccnc(N(C)C)c3)C2)n1 (stereo not given)
cytotoxicity at 10 µM: -8.36%

Cc1nc(N2CCCN(C(=O)c3ccsc3)CC2)c2cnn(C)c2n1
cytotoxicity at 10 µM: -10.8%

CCC(C)N(CCOC)Cc1nc2c(cnn2C)c(=O)[nH]1 (stereo not given)
cytotoxicity at 10 µM: -12.4%

O=c1[nH]c(CCN2CCCC2Cn2cccn2)nc2ccccc12 (stereo not given)
cytotoxicity at 10 µM: -8.05%

O=C(NCCCN1CCCCC1)c1n[nH]c(=O)c2ccccc12
cytotoxicity at 10 µM: -30.9%

Cc1csc(N2CCCN(C(=O)Cc3cccs3)CC2)n1
cytotoxicity at 10 µM: -6.87%

Cc1nc(C)n(C2CCCN(C(=O)c3csc(C)n3)C2)n1 (stereo not given)
cytotoxicity at 10 µM: -18.7%

COc1cc(C(=O)NS(=O)(=O)c2cccc(C#N)c2)ccc1C
cytotoxicity at 10 µM: -9.29%

CC(C)(C)NC(=O)C1CSCN1S(=O)(=O)c1ccc(F)cc1 (stereo not given)
cytotoxicity at 10 µM: 0.65%

CC(C)Sc1ncccc1C(=O)NCc1ccc(CS(C)(=O)=O)cc1
cytotoxicity at 10 µM: 3.78%

Cc1cc(C)n(C2CCCN(C(=O)c3cc(C4CC4)on3)C2)n1 (stereo not given)
cytotoxicity at 10 µM: -1.11%

CC(C)c1nc2n(n1)CC(NCc1ncc(-c3ccccc3)o1)CC2 (stereo not given)
cytotoxicity at 10 µM: -0.361%

CC(=O)Nc1ccc(Oc2cc(C)nc(C3CCCNC3)c2)cc1 (stereo not given)
cytotoxicity at 10 µM: 2.58%

Cn1cc(N2CC3(CCN(Cc4ccccc4)CC3)OCC2=O)cn1
cytotoxicity at 10 µM: 5.25%

Cc1cnc(N2CC[C@@H]3OC(COCC(=O)N(C)C)CC[C@@H]32)nc1 (stereo not given in full)
cytotoxicity at 10 µM: 7.98%

Cc1cncc(C(=O)N2CCO[C@H]3[C@H](OCCN(C)C)CC[C@@H]32)c1
cytotoxicity at 10 µM: 8.07%

Cc1nc(CO[C@@H]2CN(Cc3ccsc3)[C@@H]3COC[C@@H]32)cs1
cytotoxicity at 10 µM: 3.04%

Cc1ccc(C(=O)N2CCOCC3(CCN(C4CCOCC4)C3)C2)o1 (stereo not given)
cytotoxicity at 10 µM: -0.152%

c1ccc(CO[C@H]2CO[C@@]3(CCN(Cc4ccoc4)C3)C2)nc1
cytotoxicity at 10 µM: -15.3%

c1cncc(CN2CCOC(c3ncn4c(C5CC5)cccc34)C2)c1 (stereo not given)
cytotoxicity at 10 µM: 1.79%

Cc1ccc(CN2C[C@@H]3CN(CC4CCOCC4)CCO[C@@H]3C2)s1
cytotoxicity at 10 µM: -12.7%

Cc1nc(CN2CCOCC3(CCN(c4ccccn4)C3)C2)cs1 (stereo not given)
cytotoxicity at 10 µM: 12.8%

O=C1CO[C@@H]2CN(Cc3cccs3)C[C@H]2N1Cc1ccncc1
cytotoxicity at 10 µM: 2.08%

NCC1CCC(C(NC(=O)c2cccc(F)c2)c2ccccn2)CC1 (stereo not given)
cytotoxicity at 10 µM: -6.83%
